These results are taken from ChEMBL document CHEMBL2169869, “Assay and inhibition of diacylglycerol lipase activity” (Bioorg Med Chem Lett, 2012).

Calls of active or inactive are those of the source. The calls are words filed in the database; no cut-off is given here.

The target of experiment [1] is T1, Diacylglycerol lipase-alpha (Mus musculus) (UniProt Q6WQJ1).
T1 sequence (whole entry): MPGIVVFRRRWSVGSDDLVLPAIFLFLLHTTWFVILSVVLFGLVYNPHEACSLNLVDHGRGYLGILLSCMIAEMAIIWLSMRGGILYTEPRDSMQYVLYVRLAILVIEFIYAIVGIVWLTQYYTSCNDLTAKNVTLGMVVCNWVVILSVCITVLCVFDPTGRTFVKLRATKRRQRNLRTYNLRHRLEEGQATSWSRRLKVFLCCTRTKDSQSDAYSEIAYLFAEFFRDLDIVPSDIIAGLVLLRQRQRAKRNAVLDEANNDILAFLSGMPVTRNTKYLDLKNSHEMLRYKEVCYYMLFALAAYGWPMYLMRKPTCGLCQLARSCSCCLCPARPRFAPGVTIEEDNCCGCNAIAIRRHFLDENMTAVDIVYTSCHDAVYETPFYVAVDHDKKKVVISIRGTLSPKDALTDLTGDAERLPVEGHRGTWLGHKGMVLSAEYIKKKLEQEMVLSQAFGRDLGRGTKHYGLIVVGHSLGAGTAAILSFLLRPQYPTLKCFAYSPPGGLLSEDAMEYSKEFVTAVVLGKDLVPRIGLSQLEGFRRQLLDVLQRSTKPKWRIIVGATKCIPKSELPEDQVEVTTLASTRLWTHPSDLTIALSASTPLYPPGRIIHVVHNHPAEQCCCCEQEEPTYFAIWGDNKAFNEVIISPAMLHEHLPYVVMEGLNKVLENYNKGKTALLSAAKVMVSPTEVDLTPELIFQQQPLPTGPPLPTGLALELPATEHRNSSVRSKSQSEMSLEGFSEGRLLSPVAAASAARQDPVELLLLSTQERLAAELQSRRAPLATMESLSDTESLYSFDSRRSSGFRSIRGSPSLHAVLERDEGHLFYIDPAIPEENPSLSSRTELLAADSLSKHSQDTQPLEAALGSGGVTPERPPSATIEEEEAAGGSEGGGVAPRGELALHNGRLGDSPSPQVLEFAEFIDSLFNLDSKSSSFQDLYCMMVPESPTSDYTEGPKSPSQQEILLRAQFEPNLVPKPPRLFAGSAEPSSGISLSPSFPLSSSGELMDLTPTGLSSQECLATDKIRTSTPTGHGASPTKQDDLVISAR
Briefly: Inhibition of mouse DAGLalpha expressed in HEK293T cell membrane using [14C]SAG substrate at 10 nM by scintillation counting based radio-TLC assay. It is filed as cell membranes. The conditions noted are these: HEK-293T.

Experiment [2] is filed under the species Sus scrofa. Briefly: Inhibition of porcine pancreatic lipase type 2 at 10 uM by FRET assay.
For experiment [3], the target named is T2, Fatty-acid amide hydrolase 1 (Rattus norvegicus) (UniProt P97612).
T2 sequence (whole entry): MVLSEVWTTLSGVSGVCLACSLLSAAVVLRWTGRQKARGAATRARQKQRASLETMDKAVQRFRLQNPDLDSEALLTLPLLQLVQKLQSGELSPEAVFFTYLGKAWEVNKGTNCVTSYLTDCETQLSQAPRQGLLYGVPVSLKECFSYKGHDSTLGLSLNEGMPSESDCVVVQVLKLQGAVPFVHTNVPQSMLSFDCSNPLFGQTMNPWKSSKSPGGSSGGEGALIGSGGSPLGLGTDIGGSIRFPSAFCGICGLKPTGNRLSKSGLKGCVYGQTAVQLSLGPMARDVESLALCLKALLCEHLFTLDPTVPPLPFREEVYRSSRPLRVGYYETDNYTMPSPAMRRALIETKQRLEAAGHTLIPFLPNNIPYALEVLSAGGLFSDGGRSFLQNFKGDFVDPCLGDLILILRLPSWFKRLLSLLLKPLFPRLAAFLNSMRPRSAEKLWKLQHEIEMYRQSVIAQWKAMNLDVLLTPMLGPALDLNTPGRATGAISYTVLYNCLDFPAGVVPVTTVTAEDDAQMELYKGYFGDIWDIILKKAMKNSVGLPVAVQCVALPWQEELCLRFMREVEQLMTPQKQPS
Briefly: Inhibition of rat histidine tagged FAAH expressed in Escherichia coli at 10 uM by coumarin ester substrate fluorescence assay.

Experiment [4] addresses T3, Diacylglycerol lipase-alpha (Homo sapiens) (UniProt Q9Y4D2).
T3 sequence (whole entry): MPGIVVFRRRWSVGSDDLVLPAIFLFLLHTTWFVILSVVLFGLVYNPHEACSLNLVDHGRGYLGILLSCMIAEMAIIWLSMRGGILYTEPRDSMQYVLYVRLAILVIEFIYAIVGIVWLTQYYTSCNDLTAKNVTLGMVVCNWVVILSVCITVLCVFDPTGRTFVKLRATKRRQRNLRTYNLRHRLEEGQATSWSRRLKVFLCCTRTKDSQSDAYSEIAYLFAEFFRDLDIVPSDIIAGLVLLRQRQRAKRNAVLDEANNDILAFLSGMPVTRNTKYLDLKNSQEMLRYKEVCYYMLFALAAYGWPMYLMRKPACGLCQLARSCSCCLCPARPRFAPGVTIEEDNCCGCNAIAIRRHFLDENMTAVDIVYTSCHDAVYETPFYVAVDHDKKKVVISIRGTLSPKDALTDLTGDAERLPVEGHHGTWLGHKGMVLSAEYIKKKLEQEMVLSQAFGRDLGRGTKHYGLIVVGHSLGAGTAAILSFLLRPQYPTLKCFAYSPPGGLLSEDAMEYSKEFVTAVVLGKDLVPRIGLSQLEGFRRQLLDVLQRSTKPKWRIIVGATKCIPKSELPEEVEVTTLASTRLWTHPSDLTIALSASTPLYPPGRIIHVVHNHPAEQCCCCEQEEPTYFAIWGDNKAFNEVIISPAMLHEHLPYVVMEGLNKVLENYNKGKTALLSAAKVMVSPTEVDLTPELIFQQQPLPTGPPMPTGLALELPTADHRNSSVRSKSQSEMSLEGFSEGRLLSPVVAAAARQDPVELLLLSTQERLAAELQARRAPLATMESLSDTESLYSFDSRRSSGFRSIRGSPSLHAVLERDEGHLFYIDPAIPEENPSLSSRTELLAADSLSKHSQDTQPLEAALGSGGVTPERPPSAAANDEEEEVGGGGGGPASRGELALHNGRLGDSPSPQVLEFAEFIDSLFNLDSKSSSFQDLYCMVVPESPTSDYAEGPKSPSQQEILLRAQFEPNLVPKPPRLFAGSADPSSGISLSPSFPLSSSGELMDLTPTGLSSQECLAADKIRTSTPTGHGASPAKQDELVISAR
Briefly: Inhibition of human DAGLalpha expressed in HEK293T cell membrane using [14C]SAG substrate at 10 uM in presence of 0.05% Triton X-100 by scintillation counting based radio-TLC assay. The format is cell membranes. The conditions noted are these: HEK-293T. The method in brief: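 Sonicated HEK293T protein (100 μg) in 50 mM Tris pH 7.4 with 10 mM CaCl2. Inhibitor in DMSO (10% DMSO standard) preincubated 15 min at 37 °C. [14C]SAG was added to 20 μM final for 20 min at 37 °C, with Triton X-100 where the line states it. Quenched with 2:1 CHCl3/MeOH. Silica TLC in CHCl3/MeOH/NH4OH 86:14:0.75, then 12 h phosphorimaging. Activity = (2-AG+AA)/(2-AG+AA+SAG). Background-subtracted; n=1–2.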

The inhibition is the change of the read-out against control, counted positive when it falls. Consider `CCCCCCCCCCC[C@@H](C[C@@H]1OC(=O)[C@H]1CCCCCC)OC(=O)[C@@H](NC=O)[C@@H](C)CC`, for which the inhibition stood at 69% in experiment [1], 99% in experiment [2], 7% in experiment [3] and 98% in experiment [4].

Turning to `O=C(Oc1ccc([N+](=O)[O-])cc1)N1CCC(C(O)(c2ccc3c(c2)OCO3)c2ccc3c(c2)OCO3)CC1`, in experiment [1], the inhibition result was “inactive”. Further, the inhibition in experiment [2] was 36%; in experiment [3] it was 97%.

On to `CCCCCCCCCCC[C@@H](C[C@@H]1OC(=O)[C@H]1CCCCCC)OC(=O)[C@H](NC=O)[C@@H](C)CC`, for which the inhibition is 19% in experiment [1], 95% in experiment [2], 0% in experiment [3] and 86% in experiment [4].

With `CCCCCCCCCCC[C@@H](C[C@@H]1OC(=O)[C@H]1CCCCCC)OC(=O)[C@H](NC=O)[C@H](C)CC`, the inhibition worked out at 33% in experiment [1], 99% in experiment [2], 28% in experiment [3] and 78% in experiment [4].

Turning to `CCCCCCCCCCC[C@@H](C[C@@H]1OC(=O)[C@H]1CCCCCC)OC(=O)[C@H](CC)NC=O`, the inhibition in experiment [1] was 50%; in experiment [2] it was 97%; in experiment [3], 12%; in experiment [4], 99%.

On to `CCCCCCCCCCC[C@@H](C[C@@H]1OC(=O)[C@H]1CCCCCC)OC(=O)[C@H](CC(C)C)NC=O` [ORLISTAT], for which the inhibition stood at 55% in experiment [1], 98% in experiment [2], 6% in experiment [3] and 100% in experiment [4].

`CCCCCCCCCCC[C@@H](C[C@@H]1OC(=O)[C@H]1CCCCCC)OC(=O)[C@@H](NC=O)[C@H](C)CC`: the inhibition was 60% in experiment [1], 98% in experiment [2], 3% in experiment [3] and 95% in experiment [4].
